# High-throughput results from PubChem.
# Kir21 inh: blocks the mouse Kir2.1 inward-rectifier potassium channel; P35561; HEK293-Kir2.1, FluxOR thallium flux fluorescence; stronger effect = lower value; actives 0.85% (n = 310,000); B-score at 10 µM; AID 1672;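 active = fluorescence ratio B-score at or below minus 3 SD of library scores, with starting-brightness B-score within 2 SD, cut at about -4.2 in these data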;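 also: channel flux triggered by added potassium and thallium sulfate stimulus; B-score of peak minus minimum fluorescence over baseline after thallium stimulus; more negative B-score means stronger Kir2.1 block with less thallium influx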
# KCNK9 inh: inhibitors of human KCNK9 two-pore domain potassium channel. Q9NPC2. HEK293 KCNK9, FluxOR thallium flux fluorescence; stronger effect = lower value. B-score at 10 µM. actives 1.2% (n = 310,000). AID 488922;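 active = ratio B-score over 3 SD below the library mean, with starting fluorescence within 5 SD of its mean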;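 also: negative B-score means less thallium flux so channel inhibition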
# hERG protect: hERG (human) protection from proarrhythmic block | actives 0.51% (n = 310,000) | CHO-hERG, FluxOR thallium flux, dofetilide IC70 present | activation (rescue from dofetilide block), less the hit threshold, % at 10 µM | AID 1511 | Q12809;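 active = activation above the mean of controls blocked by dofetilide plus 5 SD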;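 also: thallium influx through hERG after potassium depolarization seen as dye fluorescence rise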
# KCNK3 inh: human KCNK3 channel inhibition, primary screen; AID 602410; O14649; CHO-KCNK3 thallium flux, FluxOR fluorescence; stronger effect = lower value; actives 0.84% (n = 340,000); B-score at 10 µM;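 active = B-score under library mean minus 4 SD, starting fluorescence ratio at most library mean plus 5 SD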;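 also: more negative B-score means stronger inhibition of thallium flux through KCNK3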
# KCNQ1 block: inhibitors of human KCNQ1 potassium channel; P51787; CHO-K1 KCNQ1, FluxOR thallium flux fluorescence; stronger effect = higher value; B-score at 10 µM; actives 1.3% (n = 310,000);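 active = compounds whose thallium flux B-score, printed positive for inhibition, exceeds three library SD while starting fluorescence stays within three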;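 also: channel opened by potassium depolarization with thallium stimulus after 20 min compound exposure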
# Target sequence (P51787 whole entry, looked up): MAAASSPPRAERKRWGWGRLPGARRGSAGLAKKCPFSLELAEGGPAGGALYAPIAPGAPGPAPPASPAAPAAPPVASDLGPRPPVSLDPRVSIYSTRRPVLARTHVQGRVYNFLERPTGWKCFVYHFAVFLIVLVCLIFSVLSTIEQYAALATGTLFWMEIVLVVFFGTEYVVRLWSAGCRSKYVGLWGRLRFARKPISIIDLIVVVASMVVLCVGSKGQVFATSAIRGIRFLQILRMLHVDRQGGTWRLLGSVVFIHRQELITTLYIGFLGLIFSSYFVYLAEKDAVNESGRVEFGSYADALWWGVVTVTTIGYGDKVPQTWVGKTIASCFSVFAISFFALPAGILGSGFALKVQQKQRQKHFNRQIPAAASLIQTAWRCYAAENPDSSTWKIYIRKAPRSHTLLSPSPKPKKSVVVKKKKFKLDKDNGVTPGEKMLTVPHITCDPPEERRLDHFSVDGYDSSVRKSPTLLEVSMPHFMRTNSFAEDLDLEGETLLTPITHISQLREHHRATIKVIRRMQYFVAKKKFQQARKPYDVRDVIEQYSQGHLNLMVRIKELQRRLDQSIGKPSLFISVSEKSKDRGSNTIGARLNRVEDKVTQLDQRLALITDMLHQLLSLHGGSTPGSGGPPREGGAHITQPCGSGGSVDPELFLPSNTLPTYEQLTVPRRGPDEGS
# KCNQ1 act: potentiates or activates the human KCNQ1 potassium channel; AID 2648; B-score at 10 µM; actives 0.35% (n = 310,000); CHO-K1 KCNQ1, thallium flux FluxOR fluorescence; stronger effect = higher value;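 active = fluorescence ratio B-score, a plate-corrected score, at least three library SD, with initial intensity B-score within 5 SD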
#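 Assay system: CHO-K1 cells stably expressing KCNQ1. Medium: assay buffer for compound exposure, DMSO matched across wells. Timing: 37 °C overnight plating, 90-min dark dye load, 20-min compound pretreatment. Signal: kinetic FluxOR fluorescence, 10 s baseline plus 110 s post-stimulus.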
# KCNK9 block conf: human KCNK9 inhibitor confirmation; shares compounds with KCNK9 inh; HEK293 KCNK9 cells, FluxOR thallium flux fluorescence; inhibition, % at 10 µM; actives 43% (n = 4,900); AID 492992;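 active = thallium signal inhibited by more than 5 SD of the compound-free buffer control wells, on both duplicate plates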;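 also: 0% = assay buffer control wells without compound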
# Kir21 sel: tests whether KCNK9 modulators also affect mouse Kir2.1; actives 4% (n = 4,900); inhibition, % at 10 µM; shares compounds with KCNK9 inh; Kir2.1 cells, FluxOR thallium flux fluorescence;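 active = thallium signal drop more than 5 SD beyond the mean of the no-compound control wells, seen in both duplicate plates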;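 also: signal is fluorescence rise after thallium addition divided by baseline fluorescence; plate controls were assay buffer only for no effect and full block by chlorpromazine control for full effect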
# HEK293 Tl ctr: second counter-screen for KCNK9 modulators: effect in non-induced cells | inhibition, % at 10 µM | AID 492997 | shares compounds with KCNK9 inh | non-induced KCNK9-HEK293, FluxOR thallium flux | actives 40% (n = 4,900);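 active = thallium signal drop beyond 5 SD of the untreated control mean, on both duplicate plates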;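 also: plate controls were buffer only IC0 wells for no effect and SID17386958 at its maximal inhibitory level for full effect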
# An asterisk follows results filed as active; i = inactive; / = no result shown. This is a sample that favours compounds with a hit; in the whole collection about 3.8% have one here.
SMILES,Kir21 inh,KCNK9 inh,hERG protect,KCNK3 inh,KCNQ1 block,KCNQ1 act,KCNK9 block conf,Kir21 sel,HEK293 Tl ctr
O=C(NCC1CCCO1)c1cc2c([nH]c3ccccc32)c(-c2cccc(Cl)c2)n1 (centres undefined),-1.9,-11*,-35,i,12*,i,i,i,i
CC12CCC(=O)C=C1CCC1C2CCC2(C)C(C(=O)CO)CC(O)C12 (centres undefined),/,/,/,i,/,/,/,/,/
O=C(NCC(c1ccco1)N1CCc2ccccc2C1)c1cccc(Br)c1 (centres undefined),-0.38,-12*,-9,i,i,i,i,i,26%*
COc1cccc(OCC(O)CN2CCc3ccccc3C2)c1 (centres undefined),-0.16,i,-4,i,i,i,/,/,/
Cc1cc(C(=O)CSc2nnnn2-c2ccc(O)cc2)c(C)n1Cc1ccc2c(c1)OCO2,0.5,-9.8*,-7,i,i,i,28%*,i,i
COc1ccccc1N1C(=O)Cc2ccccc2C1=O,0.06,i,-4,i,i,i,/,/,/
O=C1[C@@H]2[C@@H]3C[C@@H]([C@H]4ON=C(c5ccc(Cl)cc5)[C@@H]34)[C@@H]2C(=O)N1C1CCCCC1,-0.16,i,-6,i,i,i,i,i,i
COc1ccc(OC)c(/C=C2\SC(=S)N(NS(=O)(=O)c3ccc(C)cc3)C2=O)c1,-0.23,i,-4,i,i,i,i,i,i
Cn1c(SCc2cccc(F)c2)nnc1-c1ccncc1,0.01,i,-4,i,i,i,/,/,/
O=Cc1c(-c2ccccc2)cc2oc3ccccc3cc1-2,2.3,i,-7,i,i,i,/,/,/
Brc1cccc(OCCN2CCc3ccccc3C2)c1,0.76,i,-9,i,i,i,i,i,i
CC(C)(C)NC(=O)N1c2ccccc2Sc2ccccc21,-0.97,i,-6,i,i,i,i,i,i
Cc1cc(-c2ccccc2)n[nH]1,1.2,i,-9,i,i,i,/,/,/
CC/C(=N\O)c1c(O)c2c(n(-c3ccccc3)c1=O)CCCC2,0.05,i,-5,i,i,i,/,/,/
CC(C)(C)OC(=O)N1CCC[C@H]1c1nnc(SCc2ccc(Cl)cc2Cl)o1,-3.3,i,-5,i,i,i,/,/,/
COc1ccc(NC2CCCN(C(=O)c3cccs3)C2)cc1 (centres undefined),-1.1,i,-2,i,i,i,i,i,i
COc1cccc(-c2cc(C(F)(F)F)n3ncc(C(=O)O)c3n2)c1,0.72,i,-7,i,i,i,/,/,/
COc1ccccc1OCCSc1nnc(C)n1-c1ccccc1,0.38,i,-6,i,i,i,/,/,/
CCc1ccc(-c2cc(C)no2)cc1S(=O)(=O)N1CCN(c2cc(C)ccc2C)CC1,-0.04,i,-8,i,i,i,i,i,i
COc1ccccc1-n1cc(-c2ccc(Cl)cc2)[nH]c1=O,1.7,i,-2,i,i,i,/,/,/
Cc1cc(C)cc(NC(=S)NCc2ccc3[nH]c4c(c3c2)CCCC4)c1,-0.05,i,-16,i,i,i,i,i,i
O=C(COc1c(F)c(F)c(C(F)(F)F)c(F)c1F)Nc1ccc(N2CCOCC2)c(Cl)c1,1.2,i,-5,i,i,i,/,/,/
COc1ccccc1CNC(=O)c1ccccc1OCc1ccc(F)cc1,-6.5*,-8.8*,-14,i,i,i,70%*,39%*,28%*
O=C(O)c1ccc(Cl)c(S(=O)(=O)N(Cc2ccccc2)c2ccc(Cl)cc2)c1,2.4,i,-16,i,i,i,i,i,i
Cc1cccc(OCCC(=O)Nc2ccc(C)c(S(=O)(=O)N3CCCCC3)c2)c1,0,i,-1,i,i,i,i,i,i
SMILES,Kir21 inh,KCNK9 inh,hERG protect,KCNK3 inh,KCNQ1 block,KCNQ1 act,KCNK9 block conf,Kir21 sel,HEK293 Tl ctr
CCc1cc2c(SCc3nc4sc(C(C)=O)c(C)c4c(=O)[nH]3)ncnc2s1,-0.31,i,-1,i,i,i,/,/,/
COc1cccc(/C=C2\SC(=S)N(CC3CCCO3)C2=O)c1 (centres undefined),0.13,i,-7,i,i,i,i,i,i
C#CCn1c(S(=O)(=O)Cc2ccc(C)cc2)nc(-c2ccccc2)c1-c1ccccc1,1.1,-12*,-14,i,i,i,59%*,i,36%*
COCc1ccc(C(=O)N2CCCC(Nc3ccc(C(C)C)cc3)C2)s1 (centres undefined),-0.93,i,-6,i,i,i,i,i,i
CN(C)C(CNc1ncnc2sc3c(c12)CCCCC3)c1ccco1 (centres undefined),-0.67,i,-4,i,i,i,i,i,i
Cc1ccc(C)c(CSc2nnc(-c3cccs3)n2Cc2ccco2)c1,-5*,-12*,-13,i,i,i,36%*,61%*,42%*
CCn1c(C)c(C(C)=O)c(N2CCN(C(c3ccccc3)c3ccccc3)CC2)nc1=S,0.76,-9.1*,-18,i,i,i,i,i,i
C=CCOc1ccc(C2=NO[C@@H]3[C@@H]4C[C@@H]([C@H]5C(=O)N(C)C(=O)[C@@H]45)[C@H]23)cc1,1.2,i,-6,i,i,i,/,/,/
O=C(CCC(=O)c1ccc(Oc2ccccc2)cc1)Nc1cccc(Cl)c1Cl,0.06,i,-16,i,i,i,i,i,26%*
CCOc1ccc(/C=C2\SC(=S)N(CCC(=O)Nc3ccccc3C(=O)O)C2=O)cc1,0.84,i,-11,i,i,i,/,/,/
CCN(CC)C(=O)c1cccc(NC(=O)c2ccccc2OCc2c(C)noc2C)c1,/,/,/,i,/,/,/,/,/
COc1cc(OC)c(CN2CCN(c3ccc(F)cc3)CC2)cc1Br,1.2,i,-10,i,i,i,i,i,i
CCN(N=Nc1cccc([N+](=O)[O-])c1)c1cccc([N+](=O)[O-])c1,-1.5,-11*,-11,i,i,i,59%*,i,40%*
CC(C)=NOc1nc(N2CCOCC2)nc(N2CCOCC2)n1,0.02,i,-7,i,i,i,/,/,/
